Reference: ChEMBL document CHEMBL1759916, “Bicyclo[2.2.2]octyltriazole inhibitors of 11β-hydoxysteroid dehydrogenase type 1. Pharmacological agents for the treatment of metabolic syndrome” (Bioorg Med Chem Lett, 2011)

Legend:
Mus musculus [1] = assay: Inhibition of 11beta-HSD1 in ICR mouse assessed as inhibition of conversion of [3H]-cortisone to [3H]-cortisol at 10 mg/kg, po administered 16 hrs before [3H]-cortisone challenge; format: functional
Outline: (§1)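 Mouse pharmacodynamic model. Compound given 10 mg/kg PO, then 3H-cortisone by tail vein injection 1, 4 or 16 h after dosing. […] Plasma compound levels were measured after the PD studies.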

Mus musculus [2] = assay: Inhibition of 11beta-HSD1 in ICR mouse assessed as inhibition of conversion of [3H]-cortisone to [3H]-cortisol at 10 mg/kg, po administered 4 hrs before [3H]-cortisone challenge; format: functional; outline: as §1
[3] = target: 11-beta-hydroxysteroid dehydrogenase 1 (Mus musculus, UniProt P50172); assay: Inhibition of mouse 11beta-HSD1 expressed in CHO-K1 cells assessed as conversion of [3H]-cortisone to [3H]-cortisol by scintillation proximity assay; format: cell-based
[4] = target: T1, 11-beta-hydroxysteroid dehydrogenase type 2 (Mus musculus, UniProt P51661); assay: Inhibition of mouse 11beta-HSD2 expressed in CHO-K1 cells assessed as conversion of [3H]-cortisol to [3H]-cortisone by scintillation proximity assay; format: cell-based
T1 sequence (P51661 whole entry): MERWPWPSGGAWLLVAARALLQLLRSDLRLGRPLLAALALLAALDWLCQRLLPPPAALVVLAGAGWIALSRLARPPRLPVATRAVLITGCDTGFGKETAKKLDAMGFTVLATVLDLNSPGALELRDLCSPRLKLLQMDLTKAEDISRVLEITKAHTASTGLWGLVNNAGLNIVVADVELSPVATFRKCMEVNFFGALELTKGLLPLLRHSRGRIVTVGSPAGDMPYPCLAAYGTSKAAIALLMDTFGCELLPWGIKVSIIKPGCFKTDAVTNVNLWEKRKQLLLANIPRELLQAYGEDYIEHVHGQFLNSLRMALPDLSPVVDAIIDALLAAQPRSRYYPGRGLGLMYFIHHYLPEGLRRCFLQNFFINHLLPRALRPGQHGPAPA
Outline: (§2)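 Scintillation proximity assay (SPA). IC50 values are the average of two determinations.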

[5] = target: 11-beta-hydroxysteroid dehydrogenase 1 (Homo sapiens, UniProt P28845); assay: Inhibition of human 11beta-HSD1 expressed in CHO-K1 cells assessed as conversion of [3H]-cortisone to [3H]-cortisol by scintillation proximity assay; format: cell-based; outline: as §2
[6] = target: T2, 11-beta-hydroxysteroid dehydrogenase type 2 (Homo sapiens, UniProt P80365); assay: Inhibition of human 11beta-HSD2 expressed in CHO-K1 cells assessed as conversion of [3H]-cortisol to [3H]-cortisone by scintillation proximity assay; format: cell-based
T2 sequence (P80365 whole entry): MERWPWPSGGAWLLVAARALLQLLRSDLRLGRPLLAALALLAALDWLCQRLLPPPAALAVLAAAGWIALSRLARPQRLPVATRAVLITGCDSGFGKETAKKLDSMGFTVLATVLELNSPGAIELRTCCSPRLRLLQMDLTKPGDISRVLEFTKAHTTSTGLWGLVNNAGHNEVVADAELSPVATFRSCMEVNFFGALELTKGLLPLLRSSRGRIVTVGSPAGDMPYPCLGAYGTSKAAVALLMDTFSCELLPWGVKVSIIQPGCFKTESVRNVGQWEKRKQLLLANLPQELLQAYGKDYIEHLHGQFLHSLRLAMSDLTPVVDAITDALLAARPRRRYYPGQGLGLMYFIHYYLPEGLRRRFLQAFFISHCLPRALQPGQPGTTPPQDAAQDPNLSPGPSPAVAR

[7] = Clearance in C57 mouse at 2 mg/kg, iv; format: ADME, organism-based; parameters: dose 2 mg/kg, route intravenous; details: in vivo
Outline: (§3)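 Mouse PK from 2 mg/kg IV and 10 mg/kg oral dosing. The PO AUC is reported normalized to dose.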

[8] = Bioavailability in C57 mouse at 2 mg/kg, iv and 10 mg/kg, po; format: ADME, organism-based; details: in vivo; outline: as §3
Mus musculus [9] = assay: Inhibition of 11beta-HSD1 in ICR mouse assessed as inhibition of conversion of [3H]-cortisone to [3H]-cortisol at 10 mg/kg, po administered 1 hr before [3H]-cortisone challenge; format: functional; outline: as §1

11-beta-hydroxysteroid dehydrogenase 1 (Mus musculus, UniProt P50172), sequence (P50172 whole entry): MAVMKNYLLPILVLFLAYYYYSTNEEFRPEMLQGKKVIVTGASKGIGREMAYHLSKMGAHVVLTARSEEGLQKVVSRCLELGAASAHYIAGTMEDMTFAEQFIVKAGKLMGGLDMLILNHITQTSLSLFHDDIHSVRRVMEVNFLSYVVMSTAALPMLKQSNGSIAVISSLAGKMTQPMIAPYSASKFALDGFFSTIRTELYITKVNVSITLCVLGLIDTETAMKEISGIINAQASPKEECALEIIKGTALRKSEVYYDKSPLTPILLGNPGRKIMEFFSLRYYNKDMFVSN
11-beta-hydroxysteroid dehydrogenase 1 (Homo sapiens, UniProt P28845), sequence (P28845 whole entry): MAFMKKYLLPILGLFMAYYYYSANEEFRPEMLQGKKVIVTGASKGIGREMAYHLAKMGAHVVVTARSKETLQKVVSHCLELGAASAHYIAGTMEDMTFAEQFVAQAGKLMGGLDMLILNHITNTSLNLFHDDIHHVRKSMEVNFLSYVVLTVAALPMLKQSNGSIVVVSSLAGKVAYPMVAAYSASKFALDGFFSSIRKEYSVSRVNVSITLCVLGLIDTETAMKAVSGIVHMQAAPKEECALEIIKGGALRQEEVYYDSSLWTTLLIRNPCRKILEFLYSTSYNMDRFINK

**Q.** For `CC(=O)CCCC12CCC(c3nnc(-c4ccccc4C(F)(F)F)n3C)(CC1)CC2`, which inhibition in vivo at 10 mg/kg (Mus musculus [1]) is on record?
**A.** 32%

**Q.** And the inhibition in vivo at 10 mg/kg (Mus musculus [2])?
**A.** 90%

**Q.** What about the IC50 [3] of the same compound?
**A.** 1.3 nM

**Q.** What about the IC50 [4] of the same compound?
**A.** > 4000 nM

**Q.** And the IC50 [5]?
**A.** 1.2 nM

**Q.** And the IC50 [6]?
**A.** 4000 nM

**Q.** And the clearance [7]?
**A.** 21 mL/min/kg

**Q.** And the bioavailability [8]?
**A.** 25%

**Q.** Which inhibition in vivo at 10 mg/kg (Mus musculus [1]) does the source give for `Cn1c(-c2ccccc2C(F)(F)F)nnc1C12CCC(CCS(C)(=O)=O)(CC1)CC2` here?
**A.** 63%

**Q.** And the inhibition in vivo at 10 mg/kg (Mus musculus [2])?
**A.** 96%

**Q.** And the IC50 [3]?
**A.** 4.1 nM

**Q.** What about the IC50 [4] of the same compound?
**A.** > 4000 nM

**Q.** What about the IC50 [5] of the same compound?
**A.** 11 nM

**Q.** What about the IC50 [6] of the same compound?
**A.** > 4000 nM

**Q.** With `Cn1c(-c2ccccc2C(F)(F)F)nnc1C12CCC(CCS(=O)(=O)c3ccc(F)cc3)(CC1)CC2` as the compound, how does the inhibition in vivo at 10 mg/kg (Mus musculus [1]) read?
**A.** 2%

**Q.** What about the inhibition in vivo at 10 mg/kg (Mus musculus [2]) of the same compound?
**A.** 63%

**Q.** What about the IC50 [3] of the same compound?
**A.** 1.8 nM

**Q.** What about the IC50 [4] of the same compound?
**A.** > 4000 nM

**Q.** What about the IC50 [5] of the same compound?
**A.** 5.5 nM

**Q.** And the IC50 [6]?
**A.** > 4000 nM

**Q.** With `CCS(=O)(=O)CCC12CCC(c3nnc(-c4ccccc4Br)n3C)(CC1)CC2` as the compound, how does the inhibition in vivo at 10 mg/kg (Mus musculus [1]) read?
**A.** 65%

**Q.** And the inhibition in vivo at 10 mg/kg (Mus musculus [2])?
**A.** 86%

**Q.** And the IC50 [4]?
**A.** > 4000 nM

**Q.** What about the IC50 [5] of the same compound?
**A.** 10 nM

**Q.** What about the IC50 [6] of the same compound?
**A.** > 4000 nM

**Q.** Which results are given for `COCCCCC12CCC(c3nnc(-c4ccccc4C(F)(F)F)n3C)(CC1)CC2`?
**A.** inhibition in vivo at 10 mg/kg (Mus musculus [1]): 1%; inhibition in vivo at 10 mg/kg (Mus musculus [2]): 76%; IC50 [3]: 2 nM; IC50 [4]: > 4000 nM; IC50 [5]: 2 nM; IC50 [6]: 4000 nM

**Q.** Which inhibition in vivo at 10 mg/kg (Mus musculus [1]) does the source give for `CCCS(=O)(=O)NCC12CCC(c3nnc(-c4ccccc4C(F)(F)F)n3C)(CC1)CC2` here?
**A.** 7%

**Q.** What about the inhibition in vivo at 10 mg/kg (Mus musculus [2]) of the same compound?
**A.** 93%

**Q.** What about the IC50 [3] of the same compound?
**A.** 1 nM

**Q.** What about the IC50 [4] of the same compound?
**A.** > 4000 nM

**Q.** And the IC50 [5]?
**A.** 8.1 nM

**Q.** What about the IC50 [6] of the same compound?
**A.** > 4000 nM

**Q.** For `CCSCCC12CCC(c3nnc(-c4ccccc4C(F)(F)F)n3C)(CC1)CC2`, which inhibition in vivo at 10 mg/kg (Mus musculus [1]) is on record?
**A.** 72%

**Q.** And the inhibition in vivo at 10 mg/kg (Mus musculus [2])?
**A.** 79%

**Q.** And the IC50 [3]?
**A.** 3.9 nM

**Q.** And the IC50 [4]?
**A.** > 4000 nM

**Q.** What about the IC50 [5] of the same compound?
**A.** 3.3 nM

**Q.** What about the IC50 [6] of the same compound?
**A.** > 4000 nM

**Q.** With `CCS(=O)(=O)CCC12CCC(c3nnc(-c4ccccc4Cl)n3C)(CC1)CC2` as the compound, how does the inhibition in vivo at 10 mg/kg (Mus musculus [1]) read?
**A.** 74%

**Q.** And the inhibition in vivo at 10 mg/kg (Mus musculus [2])?
**A.** 87%

**Q.** What about the IC50 [4] of the same compound?
**A.** > 4000 nM

**Q.** What about the IC50 [5] of the same compound?
**A.** 7.5 nM

**Q.** What about the IC50 [6] of the same compound?
**A.** > 4000 nM

**Q.** For `CCS(=O)(=O)CCC12CCC(c3nnc(-c4ccc(Cl)cc4)n3C)(CC1)CC2`, which IC50 [3] is on record?
**A.** > 4000 nM

**Q.** What about the IC50 [4] of the same compound?
**A.** > 4000 nM

**Q.** And the IC50 [5]?
**A.** 2800 nM

**Q.** What about the IC50 [6] of the same compound?
**A.** > 4000 nM

**Q.** What does the source list for `CCS(=O)(=O)CCC12CCC(c3nnc(-c4ccccc4F)n3C)(CC1)CC2`?
**A.** IC50 [4]: > 4000 nM; IC50 [6]: > 4000 nM

**Q.** For `CC[S+]([O-])CCC12CCC(c3nnc(-c4ccccc4C(F)(F)F)n3C)(CC1)CC2` (stereo not drawn), which inhibition in vivo at 10 mg/kg (Mus musculus [1]) is on record?
**A.** 72%

**Q.** What about the inhibition in vivo at 10 mg/kg (Mus musculus [2]) of the same compound?
**A.** 90%

**Q.** What about the IC50 [3] of the same compound?
**A.** 10 nM

**Q.** And the IC50 [4]?
**A.** > 4000 nM

**Q.** What about the IC50 [5] of the same compound?
**A.** 4.1 nM

**Q.** And the IC50 [6]?
**A.** > 4000 nM

**Q.** For `CC(F)CCCC12CCC(c3nnc(-c4ccccc4C(F)(F)F)n3C)(CC1)CC2` (stereo not drawn), which inhibition in vivo at 10 mg/kg (Mus musculus [1]) is on record?
**A.** 51%

**Q.** And the inhibition in vivo at 10 mg/kg (Mus musculus [2])?
**A.** 96%

**Q.** And the IC50 [3]?
**A.** < 1 nM

**Q.** What about the IC50 [4] of the same compound?
**A.** > 4000 nM

**Q.** And the IC50 [5]?
**A.** < 1 nM

**Q.** And the IC50 [6]?
**A.** 1300 nM

**Q.** For `CCOCC12CCC(c3nnc(-c4ccccc4C(F)(F)F)n3C)(CC1)CC2`, which inhibition in vivo at 10 mg/kg (Mus musculus [1]) is on record?
**A.** 3%

**Q.** And the inhibition in vivo at 10 mg/kg (Mus musculus [2])?
**A.** 44%

**Q.** What about the IC50 [3] of the same compound?
**A.** 2 nM

**Q.** What about the IC50 [4] of the same compound?
**A.** > 4000 nM

**Q.** What about the IC50 [5] of the same compound?
**A.** 4 nM

**Q.** And the IC50 [6]?
**A.** > 4000 nM

**Q.** For `CCS(=O)(=O)NCC12CCC(c3nnc(-c4ccccc4C(F)(F)F)n3C)(CC1)CC2`, which inhibition in vivo at 10 mg/kg (Mus musculus [1]) is on record?
**A.** 50%

**Q.** What about the inhibition in vivo at 10 mg/kg (Mus musculus [2]) of the same compound?
**A.** 95%

**Q.** And the IC50 [3]?
**A.** 2.9 nM

**Q.** And the IC50 [4]?
**A.** > 4000 nM

**Q.** What about the IC50 [5] of the same compound?
**A.** 20 nM

**Q.** And the IC50 [6]?
**A.** > 4000 nM

**Q.** What does the source list for `CC(O)CCCC12CCC(c3nnc4n3CCCCCC4)(CC1)CC2` (stereo not drawn)?
**A.** inhibition in vivo at 10 mg/kg (Mus musculus [9]): 67%; inhibition in vivo at 10 mg/kg (Mus musculus [2]): 41%; IC50 [3]: 19 nM; IC50 [5]: 35 nM

**Q.** For `Cn1c(-c2ccccc2C(F)(F)F)nnc1C12CCC(CCS(=O)(=O)c3ccccc3)(CC1)CC2`, which inhibition in vivo at 10 mg/kg (Mus musculus [1]) is on record?
**A.** 6%

**Q.** And the inhibition in vivo at 10 mg/kg (Mus musculus [2])?
**A.** 69%

**Q.** And the IC50 [3]?
**A.** 1.6 nM

**Q.** And the IC50 [4]?
**A.** > 4000 nM

**Q.** And the IC50 [5]?
**A.** 4.4 nM

**Q.** What about the IC50 [6] of the same compound?
**A.** > 4000 nM
